We go through 18 compounds from ChEMBL document CHEMBL1148754, “4- and 5-aroylindoles as novel classes of potent antitubulin agents” (J Med Chem, 2007).

pIC50: −log10 of the molar value.

The subject of one experiment is KB. The experiment can be described thus: Growth inhibition of human KB cells after 72 hrs by methylene blue dye assay. Type of experiment: functional, cell-based. The gist of the method: (§1)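 Antiproliferative screen in human cancer lines: KB (oral epidermoid carcinoma), HT29 (colorectal carcinoma), H460 (non-small cell lung carcinoma), TSGH and MKN45 (stomach carcinoma), plus KB-VIN10, an MDR-positive line overexpressing P-gp 170/MDR. Potency is reported as IC50.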

Experiment [1] in a line: Growth inhibition of human KB-vin10 cells after 72 hrs by methylene blue dye assay. The conditions noted are these: KB-VIN10, 72 h. Type of experiment: functional. The method, boiled down:
as §1

The subject of the next experiment is MKN-45. In words: Growth inhibition of human MKN45 cells after 72 hrs by methylene blue dye assay. Type of experiment: functional, cell-based. The conditions noted are these: MKN-45, 72 h. The gist of the method: as §1
The test system of a further experiment is TSGH. The experiment can be described thus: Growth inhibition of human TSGH cells after 72 hrs by methylene blue dye assay. In kind it is functional, cell-based. The method, boiled down:
as §1

For another experiment, the system named is HT-29. The experiment can be described thus: Growth inhibition of human HT29 cells after 72 hrs by methylene blue dye assay. Type of experiment: functional, cell-based. Conditions: HT-29, 72 h. The gist of the method:
as §1

The test system of the next experiment is NCI-H460. The experiment can be described thus: Growth inhibition of human H460 cells after 72 hrs by methylene blue dye assay. In kind it is functional, cell-based. The conditions noted are these: NCI-H460, 72 h. The method, boiled down: as §1
The next experiment deals with Tubulin (Homo sapiens) (UniProt P68371+Q9H4B7+P0DPH7+P68366+Q13509+Q71U36+P04350+Q3ZCM7+P07437+P68363+Q9BQE3+Q6PEY2+Q13885+Q9BVA1+Q9BUF5). The experiment can be described thus: Displacement of [3H]colchicine from tubulin at 5 uM. Type of experiment: protein-complex assay.
Another experiment concerns the target Tubulin. The experiment can be described thus: Inhibition of tubulin polymerization in presence of microtubule associated proteins after 30 mins. In kind it is protein-complex assay, Homo sapiens.

On to `COc1cc(C(=O)c2ccc3cc[nH]c3c2)cc(OC)c1OC`, for which the negative logarithm of the IC50 (pIC50) with KB was 6.29; in experiment [1], 6.34; in the experiment on MKN-45 it was 6.32; with TSGH, 6.37; with HT-29, 6.48; in the experiment on NCI-H460 it was 6.28.

With `COc1cc(C(=O)c2cccc3[nH]ccc23)cc(OC)c1OC`, the pIC50 was 7.29 in the experiment with KB; 7.29 in experiment [1]; 5.70 on Tubulin; 7.31 with MKN-45; 7.26 in the experiment with TSGH; 7.33 in the experiment on HT-29. In addition, the negative-log IC50 (pIC50) with NCI-H460 is 7.27. The Activity at Tubulin (Homo sapiens) is 74%.

Regarding `COc1cc(C(=O)c2ccc3c(ccn3C)c2)cc(OC)c1OC`, the negative logarithm of the IC50 (pIC50) with KB is 7.87; in experiment [1], 7.90; on Tubulin, 5.96; in the experiment on MKN-45, 7.95; in the experiment on TSGH, 7.87; in the experiment with HT-29, 7.98. The compound also had a pIC50 in the experiment on NCI-H460 of 7.85. This compound came in with an Activity on Tubulin (Homo sapiens) of 84%.

Take `COc1cc(C(=O)c2ccc3c(ccn3CO)c2)cc(OC)c1OC`: the pIC50 is 7.41 in the experiment with KB; 7.46 in experiment [1]; 5.74 at Tubulin; 7.48 in the experiment with MKN-45; 7.37 in the experiment with TSGH; 7.47 with HT-29. For the same compound, the pIC50 with NCI-H460 was 7.41. Further, on Tubulin (Homo sapiens), the Activity was 78%.

Consider `COc1cc(C(=O)c2ccc3c(ccn3CC(=O)O)c2)cc(OC)c1OC`, for which the negative-log IC50 (pIC50) in the experiment on KB was 6.28; in experiment [1], 6.32; in the experiment on MKN-45, 6.40; in the experiment on TSGH it was 6.26; in the experiment with HT-29, 6.34; with NCI-H460, 6.28.

As for `COc1cc(C(=O)c2cccc3cc[nH]c23)cc(OC)c1OC`, the negative logarithm of the IC50 (pIC50) was 6.51 with KB; 6.55 in experiment [1]; 6.68 in the experiment with MKN-45; 6.51 with TSGH; 6.60 in the experiment on HT-29; 6.53 in the experiment with NCI-H460.

As for `CCCn1ccc2cc(C(=O)c3cc(OC)c(OC)c(OC)c3)ccc21`, the pIC50 with KB is 5.72; in experiment [1], 5.68; with MKN-45 it was 6.17; with TSGH, 5.82; in the experiment on HT-29, 5.74; with NCI-H460, 5.70.

Take `COc1cc(C(=O)c2cccc3c2ccn3C)cc(OC)c1OC`: the negative logarithm of the IC50 (pIC50) with KB was 7.66; in experiment [1], 7.58; on Tubulin, 5.72; with MKN-45 it was 7.67; with TSGH, 7.57; in the experiment with HT-29, 7.65. The compound also gave a pIC50 in the experiment with NCI-H460 of 7.54. At Tubulin (Homo sapiens), this compound came in with an Activity of 75%.

As to `COc1ccc(/C=C\c2cc(OC)c(OC)c(OC)c2)cc1O`, the Activity on Tubulin (Homo sapiens) was found to be 89%.

With `COc1cc2c(c(OC)c1OC)-c1ccc(OC)c(=O)cc1[C@@H](NC(C)=O)CC2` [COLCHICINE], the pIC50 was 6.92 in experiment [1], 7.89 with MKN-45 and 7.72 in the experiment on NCI-H460.

On to `COc1cc(C(=O)c2cc3ccccc3[nH]2)cc(OC)c1OC`, for which the pIC50 in the experiment with KB was 5.54; in experiment [1] it was 5.55; in the experiment on MKN-45 it was 5.82; in the experiment with TSGH, 5.74; with HT-29, 5.77; with NCI-H460, 5.68.

Consider `CCn1ccc2cc(C(=O)c3cc(OC)c(OC)c(OC)c3)ccc21`, for which the negative logarithm of the IC50 (pIC50) in the experiment with KB was 7.44; in experiment [1], 7.40; at Tubulin it was 5.92; in the experiment on MKN-45, 7.51; with TSGH, 7.39; in the experiment with HT-29, 7.49. For the same compound, in the experiment with NCI-H460, the pIC50 was 7.42. The Activity at Tubulin (Homo sapiens) came out at 81%.

For `COc1cc(C(=O)c2ccc3c(ccn3CCC(=O)O)c2)cc(OC)c1OC`, the pIC50 (in the experiment on KB; in experiment [1]; in the experiment with MKN-45; in the experiment on TSGH; with HT-29; with NCI-H460) was < 5.00 each time.

As to `COc1cc(C(=O)c2ccc3[nH]ccc3c2)cc(OC)c1OC`, the negative-log IC50 (pIC50) is 6.98 with KB; 6.95 in experiment [1]; 5.66 on Tubulin; 7.06 with MKN-45; 6.99 with TSGH; 7.00 with HT-29. This compound showed a negative logarithm of the IC50 (pIC50) in the experiment with NCI-H460 of 6.95. This compound registered an Activity on Tubulin (Homo sapiens) of 71%.

As for `COc1cc(C(=O)n2ccc3ccccc32)cc(OC)c1OC`, the negative logarithm of the IC50 (pIC50) with KB is < 5.00; in experiment [1], < 5.00; in the experiment with MKN-45, 5.28; in the experiment on TSGH, 5.08; in the experiment on HT-29, 5.02; in the experiment with NCI-H460, < 5.00.

Take `COc1cc(C(=O)c2ccc3c(ccn3C(C)C)c2)cc(OC)c1OC`: the negative logarithm of the IC50 (pIC50) with KB was 5.74; in experiment [1] it was 5.80; in the experiment on MKN-45, 6.33; with TSGH, 5.96; in the experiment on HT-29, 5.92; in the experiment on NCI-H460, 5.80.

For `COc1cc(C(=O)c2ccc3c(ccn3CCN(C)C)c2)cc(OC)c1OC`, the pIC50 in the experiment on KB is 5.28; in experiment [1], 5.31; in the experiment with MKN-45 it was 5.54; with TSGH, 5.31; with HT-29 it was 5.34; with NCI-H460, 5.29.

For the compound `COc1cc(C(=O)c2c[nH]c3ccccc23)cc(OC)c1OC`, the negative-log IC50 (pIC50) with KB is 5.80; in experiment [1], 5.82; with MKN-45 it was 6.01; in the experiment on TSGH it was 5.96; in the experiment with HT-29, 6.00; with NCI-H460, 5.77.
